Test [1] has as its system Rattus norvegicus. Kind of test: Antiarthritic effect in Lewis rat adjuvant-induced arthritis model spleen adherent cells restimulated with sonicated Mtb post isolation assessed as reduction in IL-1beta production at 200 ug, ip starting from arthritis onset and continued uninterrupted until study end by cytokine multiplex assay. It is filed as functional, organism-based. The essentials:
(§1)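 Mtb-immunized male Lewis rats were dosed 200 μg/rat i.p. daily from arthritis onset (vehicle: 1.2% DMSO/PBS). Spleen adherent cells were prepared on d 18, plated at 1.5 × 10^6/well in 2% FBS medium and restimulated with sonicated Mtb (10 μg/ml) for 24 h. Supernatant chemokines and cytokines were measured by Luminex multiplex. Mean ± SD of triplicates from 4–5 rats.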

For test [2], the system named is Rattus norvegicus. Kind of test: Antiarthritic effect in Lewis rat adjuvant-induced arthritis model spleen adherent cells restimulated with sonicated Mtb post isolation assessed as reduction in CCR6 expression at 200 ug, ip starting from arthritis onset and continued uninterrupted until study end by qPCR. Type of test: functional, organism-based. The essentials: (§2)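 From onset of Mtb-induced arthritis, rats received 200 μg/rat i.p. daily or vehicle. Spleen adherent cells harvested on d 18 (1.5–2.0 × 10^6 cells/well) were cultured in medium or with sonicated Mtb (10 μg/ml) for 24 h. Receptor mRNA was quantified by qPCR after TRIzol RNA isolation and cDNA synthesis, normalized to HGPRT and reported as relative message.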
On the technique in general: In qPCR the cycle at which signal appears reflects the starting amount.

For test [3], the system named is Rattus norvegicus. Nature of the test: Antiarthritic effect in Lewis rat adjuvant-induced arthritis model spleen adherent cells restimulated with sonicated Mtb post isolation assessed as reduction in CXCR1 expression at 200 ug, ip starting from arthritis onset and continued uninterrupted until study end by qPCR analysis. Type of test: functional, organism-based. In a few lines:
as §2

Test [4] relates to Rattus norvegicus. Kind of test: Antiarthritic effect in Lewis rat adjuvant-induced arthritis model spleen adherent cells restimulated with sonicated Mtb post isolation assessed as reduction in CXCR2 expression at 200 ug, ip starting from arthritis onset and continued uninterrupted until study end by qPCR. It is filed as functional, organism-based. In a few lines:
as §2

The test system of test [5] is Rattus norvegicus. Kind of test: Antiarthritic effect in Lewis rat adjuvant-induced arthritis model spleen adherent cells restimulated with sonicated Mtb post isolation assessed as reduction in MIP-1alpha production at 200 ug, ip starting from arthritis onset and continued uninterrupted until study end by cytokine multiplex assay. It is filed as functional, organism-based. The essentials:
as §1

The subject of test [6] is Rattus norvegicus. Nature of the test: Antiarthritic effect in Lewis rat adjuvant-induced arthritis model spleen adherent cells restimulated with sonicated Mtb post isolation assessed as reduction in MCP1 production at 200 ug, ip starting from arthritis onset and continued uninterrupted until study end by cytokine multiplex assay. It is filed as functional, organism-based. In a few lines: as §1

For test [7], the species on record is Rattus norvegicus. Nature of the test: Antiarthritic effect in IL-1beta-stimulatedspleen adherent cells isolated from Lewis rat adjuvant-induced arthritis model assessed as reduction in MIP-1alpha production pre-incubated with compound for 30 mins before stimulation with IL-1beta for 48 hrs by multiplex assay. Type of test: functional, tissue-based. As to conditions: Spleen.

Test [8] is filed under the species Rattus norvegicus. Nature of the test: Antiarthritic effect in IL-1beta-stimulatedspleen adherent cells isolated from Lewis rat adjuvant-induced arthritis model assessed as reduction in IL6 production pre-incubated with compound for 30 mins before stimulation with IL-1beta for 48 hrs by multiplex assay. It is filed as functional, tissue-based. Particulars: Spleen.

The source made the active and inactive calls. The rule behind the calls is not given here.

`CC1=C(O)C(=O)C=C2C1=CC=C1[C@@]2(C)CC[C@@]2(C)[C@@H]3C[C@](C)(C(=O)O)CC[C@]3(C)CC[C@]12C` [CELASTROL]: the outcome in the test on Rattus norvegicus [1], in the test on Rattus norvegicus [2], in the test on Rattus norvegicus [3], in the test on Rattus norvegicus [4] and with Rattus norvegicus [6] was Active. For the same compound, the result in the test on Rattus norvegicus [5] was inactive. Also, the Activity entry in the test filed under Rattus norvegicus [7] and in the test listed under Rattus norvegicus [8] was “Dose-dependent effect” each time.

These data come from ChEMBL document CHEMBL2086325, “Suppression of autoimmune arthritis by Celastrus-derived Celastrol through modulation of pro-inflammatory chemokines” (Bioorg Med Chem, 2012).
